# Only some compounds are listed: those with a hit (about 1.8% of all), similar ones and a draw of the others.
# HKDC1 inh – HKDC1 (human) hexokinase inhibition; 340,000 compounds, 0.16% hits; recombinant HKDC1, G6PDH/diaphorase resazurin coupled fluorescence; inhibition, % at 20 µM; AID 493160;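 active = inhibition above about 35% when tested at 20 µM, limit read from the data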;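 note: plate controls were DMSO wells with enzyme for no effect and DMSO wells lacking enzyme for full effect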
#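 test system = in-house recombinant HK5 (HKDC1) enzyme | amount = HKDC1 at 5 µg/mL | control set = DMSO-enzyme wells negative, buffer-substituted wells positive | compound = one dose of 20 µM, 1% DMSO | schedule = reaction time 90 min, room temperature, protected from light | technique = resorufin fluorescence at 613 nm | reagent = glucose with 1 mM ATP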
# DNMT1 inh – blocks human DNA methyltransferase DNMT1. P26358. DNMT1 molecular beacon, Hinp1I cleavage, fluorescence. inhibition (reported as % activation of signal), % at 10 µM. 360,000 compounds, 0.83% hits; in the data active = inhibition above about 50%
# Scp-1 inhibitor – Scp-1 (human) phosphatase inhibition; Recombinant Scp1, phosphopeptide, malachite green phosphate absorbance; inhibition, % at 20 µM; 340,000 compounds, 0.88% hits; AID 493091;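 active = inhibition above about 50% at 20 µM, limit read from the data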;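 note: plate controls were DMSO wells with enzyme for no effect and wells lacking enzyme for full effect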
#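 Times: enzyme reaction 45 min at room temperature, colour 5 min, stabilisation 30 min. Material: SCP-1 catalytic fragment, aa 76-261. Medium: Acidic Tris acetate buffer with magnesium and detergent. Signal: colorimetric free-phosphate detection, absorbance 630 nm. Read-out basis: % inhibition of SCP-1 phosphate liberation. Reagent: Phosphorylated 17-residue peptide substrate.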
# SUMO1-SIM PPI – alters human SUMO1 binding to SIM partners. P63165. SUMO1 binding to a labelled peptide, TR-FRET, 1 h. inhibition, % at 20 µM. 360,000 compounds, 0.33% hits; in the data active = inhibition above about 37%
# Target sequence (P63165 whole entry, looked up): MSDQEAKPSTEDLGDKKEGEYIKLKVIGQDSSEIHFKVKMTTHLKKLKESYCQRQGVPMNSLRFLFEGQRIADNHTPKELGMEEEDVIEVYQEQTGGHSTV
# STEP inh – blocks human striatal-enriched tyrosine phosphatase. inhibition, % at 20 µM. recombinant STEP, OMFP fluorogenic substrate, fluorescence. P54829. 360,000 compounds, 0.25% hits;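 active = inhibition at 20 µM, scaled per plate between control wells, above about 37%, limit read from the data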;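 note: 0% = DMSO with enzyme and substrate and 100% = substrate only without enzyme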
# Target sequence (P54829 whole entry, looked up): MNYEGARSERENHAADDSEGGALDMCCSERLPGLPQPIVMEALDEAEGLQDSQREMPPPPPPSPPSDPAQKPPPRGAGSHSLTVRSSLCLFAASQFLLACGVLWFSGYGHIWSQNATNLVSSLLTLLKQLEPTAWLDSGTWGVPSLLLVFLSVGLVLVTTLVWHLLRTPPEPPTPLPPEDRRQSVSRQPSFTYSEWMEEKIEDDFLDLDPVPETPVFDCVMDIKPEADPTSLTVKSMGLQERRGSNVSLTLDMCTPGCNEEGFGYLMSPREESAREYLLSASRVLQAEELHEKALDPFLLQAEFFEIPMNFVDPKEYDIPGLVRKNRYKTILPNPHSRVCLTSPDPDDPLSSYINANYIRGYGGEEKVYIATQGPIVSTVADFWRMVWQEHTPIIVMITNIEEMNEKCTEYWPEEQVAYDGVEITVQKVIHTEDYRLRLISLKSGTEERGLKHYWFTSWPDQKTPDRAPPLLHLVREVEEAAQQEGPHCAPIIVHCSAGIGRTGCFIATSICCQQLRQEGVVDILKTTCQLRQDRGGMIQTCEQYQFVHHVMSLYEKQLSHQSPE
#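 medium = Bis-Tris buffer pH 6.0, 2.5 mM DTT, 0.005% Tween 20 | test system = STEP (striatal-enriched tyrosine phosphatase) enzyme, cell-free | measure = normalized % inhibition | compound dosing = 20 µM, 1% DMSO | also added = 25 µM OMFP | schedule = reaction 20 min, ambient temperature | measured by = fluorescence read at 480 nm ex / 540 nm em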
# LMPTP inh – LMPTP (human) inhibition. P24666. recombinant LMPTP-A, OMFP fluorogenic substrate, fluorescence intensity. inhibition, % at 20 µM. 360,000 compounds, 0.22% hits;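 active = compounds that cut the enzyme signal by at least half of the control window in the single-dose screen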;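 note: plate controls were DMSO wells with enzyme plus substrate for no effect and substrate without enzyme for full effect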
#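 Test system – LMPTP-A phosphatase enzyme · Quantity – 0.625 nM LMPTP-A final · Reagent – OMFP substrate, 400 µM final · Dosing – one test concentration per compound, 20 µM, with 3% DMSO overall · Timing – 50 min enzyme reaction at room temperature, protected from light · Detection – fluorescence intensity · Controls – substrate-only low control, DMSO enzyme-plus-substrate high control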
# * marks the source's active call; other numbers are inactive results; . = not tested or not shown; ! = repeats disagree.
SMILES,HKDC1 inh,DNMT1 inh,Scp-1 inhibitor,SUMO1-SIM PPI,STEP inh,LMPTP inh
C[n+]1c(-c2ccccc2)c2cc(N)ccc2c2ccc(N)cc21,3,61*,-4,46*,6,81*
C=CCC1(CC)C(=O)NC(=S)NC1=O,2,2,7,42*,-1,-1
CC(=O)OC1C(O)C2=C3C4(C)C1C(C)(C)C(=O)CC4C3(O)C(OC(C)=O)C1(CC1C)C2=O (centres undefined),.,.,.,1,.,-1
Cc1ccc2c(c1)C1C[N+](C)(CC(=O)c3ccc(Cl)cc3Cl)CCC1N2C(=O)c1ccc(F)cc1 (centres undefined),-2,7,95*,-11,-2,0
C=C1C(=O)O[C@@H]2C[C@@H](C)[C@H]3C=CC(=O)[C@]3(O)C[C@@H]12,2,-31,-8,53*,-1,1
O=c1[nH]c2ccccc2n1C1CCN(Cc2ccc(-c3[nH]c4cc5ncnc5cc4nc3-c3ccccc3)cc2)CC1,.,.,.,-4,.,84*
CC1(C)C2([N+](=O)[O-])CN3CN(C2)CC1([N+](=O)[O-])C3,-8,6,7,39*,1,-1
CCc1ccc(N2C(=O)NC(=O)/C(=C\C=C\c3ccco3)C2=O)cc1,11,138*,11,12,1,4
CCN(CC)C(=O)c1ccc2c(c1)C1C=CCC1C(C(=O)O)N2 (centres undefined),6,19,39,45*,33,2
Cc1ccc(N2C(=O)NC(=O)/C(=C/C=C/c3ccco3)C2=O)cc1,-1,30,6,6,-1,0
Cc1cc2c(C(C)C)c(O)c(O)c(C=O)c2c(O)c1-c1c(C)cc2c(C(C)C)c(O)c(O)c(C=O)c2c1O,.,22,.,58*,-4,12
O=[N+]([O-])c1cccc(C2N3CCCN23)c1 (centres undefined),-15,0,-5,-8,0,-3
C[C@]12CCC3C(CC[C@H]4C[C@H](O)CC[C@]34C)C1CCC2=O (some centres undefined),-4,-4,-12,-3,2,0
COc1ccc(N2C(=O)/C(=C/c3ccc(OC)c(OC)c3)C(=O)NC2=S)cc1,-1,-7,3,6,0,4
CCCCn1nnnc1C(c1cccs1)N1CCC2(CC1)C(=O)NCN2c1ccccc1 (centres undefined),.,-1,.,0,3,1
Nc1ccccc1Cl,-4,-2,-3,4,-2,0
C=CCN1C(=O)NC(=O)/C(=C/c2cccn2C)C1=O,0,2,-5,-5,2,-1
CN1C(=O)/C(=C\c2ccc(Br)s2)C(=O)NC1=S,13,0,0,14,6,6
O=C(O)c1ccc2c(c1)C1C(Cl)C(Sc3ccccc3[N+](=O)[O-])CC1C(c1cccc([N+](=O)[O-])c1)N2 (centres undefined),9,71*,-7,46*,6,6
CC12CCC(O)CC1CCC1C2CCC2(C)C(C(=O)CO)CCC12 (centres undefined),.,-4,.,9,0,-1
CN(C)[C@@H]1C(=O)C(C(N)=O)=C(O)[C@@]2(O)C(=O)C3=C(O)c4c(O)cccc4[C@@](C)(O)C3[C@H](O)C12 (some centres undefined),20,89*!,35,59*!,18,64*
COc1ccc(N=Nc2c(O)[nH]c(=S)[nH]c2=O)cc1,-3,-1,-9,-55,7,11
C[C@H]1[C@H](OC(=O)CCC(=O)NCc2ccc(C(=O)O)cc2)O[C@@H]2O[C@@]3(C)CC[C@H]4[C@H](C)CC[C@@H]1C24OO3,0,0,4,8,-1,0
O=C1Nc2ccccc2/C1=C/c1cnc[nH]1,-6,0,82*,-11,2,-1
Cc1cc(/C=C2\C(=O)NC(=O)N(c3ccccc3)C2=O)c(C)n1-c1ccc(C(=O)O)c(Cl)c1,8,40,40,-3,46*,1
SMILES,HKDC1 inh,DNMT1 inh,Scp-1 inhibitor,SUMO1-SIM PPI,STEP inh,LMPTP inh
COc1cc2c3c(c1OC)-c1cc(O)ccc1CC3NCC2 (centres undefined),4,0,-7,1,7,-1
C=CCN1C(=O)NC(=O)/C(=C/c2ccoc2)C1=O,-3,50*,28,5,1,0
O=C(O)Cn1cc(/C=C2\C(=O)NC(=O)N(Cc3ccco3)C2=O)c2ccccc21,15,90*,53*,27,7,5
CCC(C)NC(=O)c1c(N)n(Cc2ccc3c(c2)OCO3)c2nc3ccccc3nc12 (centres undefined),20,36,-5,40*,0,8
c1cc(OCCN2CC2)ccn1,-9,-6,-10,-16,0,17
Cc1cccc(-n2c(O)c(/C=C/C=Nc3ccccc3)c(=O)[nH]c2=O)c1,-4,55*,-4,-29,-16,1
O=c1[nH]c(=S)n(Cc2ccc(F)cc2)c(O)c1/C=N/N1CCCCCC1,-13,-5,-11,-2,1,1
O=C(O)c1cccc2c1NC(c1cccc([N+](=O)[O-])c1)C1CC(Sc3ccccc3[N+](=O)[O-])C(Cl)C21 (centres undefined),8,85*,1,41*,8,36
COC(=O)C1=C(c2ccc(F)cc2OCc2ccccc2)C[C@@H]2CC[C@H]1N2C(=O)N1CCC(O)CC1,2,-5,0,4,2,1
Cc1ccc(N2C(=O)NC(=O)/C(=C\c3cn(CC(=O)O)c4ccccc34)C2=O)cc1,8,6,-8,-2,-1,2
Cn1ncnc2c(=O)n(C)c(=O)nc1-2,69*,109*,-8,29,85*,75*
CCOC(=O)[C@]12Cc3ccccc3[C@H]1N(CCC(=O)OC)C(=O)c1cc(OC)ccc12,.,.,.,2,.,0
CCOC(=O)[C@]12Cc3cc(Cl)ccc3[C@H]1N(C1CCCCC1)C(=O)c1ccccc12,.,.,.,9,.,4
O=C(NCC1=C(c2ccc3ccccc3c2)C[C@@H]2CC[C@H]1N2Cc1ccco1)c1ccc([N+](=O)[O-])cc1,.,-8,.,-28,2,0
CCCCn1c(NS(=O)(=O)c2ccccc2)c(C(=O)OCC)c2nc3ccccc3nc21,-11,68*,-14,49*,3,9
CCOc1ccc(N2C(=O)/C(=C/c3ccco3)C(=O)NC2=S)cc1,81*,49,94*,114*,100*,92*
O=C1NC(=S)NC(=O)C1=Cc1ccc(Br)s1,6,57*,84*,17,20,10
O=C(O)CCn1cc(C=C2C(=O)NC(=O)NC2=O)c(-c2ccc(Br)cc2)n1,-9,5,8,3,4,-2
CC[N+]12CCC(CC1)C(C(O)(c1ccccc1)c1ccccc1)C2 (centres undefined),-10,2,-1,4,3,-1
